Converted amounts (≈) assume the structure as drawn.
Key:
Format in all cases: functional
Shigella flexneri [1] = experiment: Antibacterial activity against Shigella flexneri ATCC 15391 assessed as diameter of inhibition zone at 1 mg/ml after 24 hrs by cup diffusion method (reference value: 17 mm); conditions: ATCC 15391, 24 h, read-out: DIZ
Candida albicans [2] = experiment: Antifungal activity against Candida albicans ATCC 2091 assessed as diameter of inhibition zone at 1 mg/ml after 48 hrs by cup diffusion method (reference value: 22 mm); conditions: ATCC 2091, 48 h, read-out: DIZ
Pseudomonas aeruginosa [3] = experiment: Antibacterial activity against Pseudomonas aeruginosa ATCC 9027 assessed as diameter of inhibition zone at 1 mg/ml after 24 hrs by cup diffusion method (reference value: 16 mm); conditions: ATCC 9027, 24 h, read-out: DIZ
Staphylococcus aureus = experiment: Antibacterial activity against Staphylococcus aureus ATCC 6538P assessed as diameter of inhibition zone at 1 mg/ml after 24 hrs by cup diffusion method (reference value: 15 mm); conditions: read-out: DIZ
Shigella flexneri [4] = experiment: Antibacterial activity against Shigella flexneri ATCC 15391 after 24 hrs by two-fold serial dilution method; conditions: ATCC 15391, 24 h
In short: (§1)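 Two-fold serial broth dilution in sterile nutrient broth at 500, 250, 125, 62.5, 31.25, 15.63, 7.82 and 3.91 µg/ml, with dimethylformamide ≤2.5%. Organisms were pre-grown 24 h in broth, and 0.1 ml inoculum was added per 5 ml tube. Tubes were incubated at 37°C, 24 h for bacteria and 48 h for fungi. MIC was taken as the lowest concentration giving no turbidity.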

HOP-92 = experiment: Cytotoxicity against human HOP92 cells assessed as growth inhibition at 10 uM; conditions: read-out: GI
Candida albicans [5] = experiment: Antifungal activity against Candida albicans ATCC 2091 after 48 hrs by two-fold serial dilution method relative to clotrimazole
Candida albicans [6] = experiment: Antifungal activity against Candida albicans ATCC 2091 after 48 hrs by two-fold serial dilution method; conditions: ATCC 2091, 48 h; in short: as §1
Pseudomonas aeruginosa [7] = experiment: Antibacterial activity against Pseudomonas aeruginosa ATCC 9027 after 24 hrs by two-fold serial dilution method; conditions: ATCC 9027, 24 h; in short: as §1
Shigella flexneri [8] = experiment: Antibacterial activity against Shigella flexneri ATCC 15391 after 24 hrs by two-fold serial dilution method relative to ofloxacin

MIC (Shigella flexneri [4]) | MIC (Candida albicans [6]) | MIC (Pseudomonas aeruginosa [7]) | Structure (SMILES) | zone of inhibition at 1000 µg/mL (Shigella flexneri [1]) | zone of inhibition at 1000 µg/mL (Candida albicans [2]) | zone of inhibition at 1000 µg/mL (Pseudomonas aeruginosa [3]) | zone of inhibition at 1000 µg/mL (Staphylococcus aureus) | inhibition of growth at 10 µM (HOP-92) | Activity (Candida albicans [5]) | Activity (Shigella flexneri [8])
 |  |  | N#Cc1c(-c2ccco2)nc(SCC2CO2)nc1N1CCOCC1 (stereo not given) | 17 mm | 22 mm | 16 mm | 15 mm |  |  | 
125 µg/mL (≈ 438 µM) |  |  | N#Cc1c(-c2ccccc2)nc(SCC2CO2)[nH]c1=O (stereo not given) | 22 mm | 22 mm | 16 mm | 15 mm | 41.5% |  | 
 |  |  | N#Cc1c(-c2ccccc2)nc(SCC(O)CN2CCOCC2)[nH]c1=O (stereo not given) | 18 mm | 22 mm | 16 mm | 15 mm |  |  | 
 |  |  | Cn1c(=O)c(C#N)c(-c2ccccc2)n2c(CC#N)nnc12 | 19 mm | 22 mm | 17 mm | 15 mm |  |  | 
 | 125 µg/mL (≈ 290 µM) | 125 µg/mL (≈ 290 µM) | N#Cc1c(-c2ccco2)nc(SCC(O)CN2CCOCC2)nc1N1CCOCC1 (stereo not given) | 17 mm | 25 mm | 18 mm | 15 mm |  | 60% | 
 |  |  | Cn1c(N2CCN(Cc3ccccc3)CC2)nc(-c2ccco2)c(C#N)c1=O | 17 mm | 22 mm | 17 mm | 15 mm |  |  | 
 |  |  | Cn1c(-n2[nH]c3c(c2=O)C(=O)CC(=O)O3)nc(-c2ccco2)c(C#N)c1=O | 17 mm | 22 mm | 16 mm | 15 mm |  |  | 
 |  | 125 µg/mL (≈ 331 µM) | Cn1c(-n2[nH]c3c(c2=O)C(=O)CC(=O)O3)nc(-c2ccccc2)c(C#N)c1=O | 17 mm | 22 mm | 19 mm | 15 mm |  |  | 
 |  |  | N#Cc1c(N2CCOCC2)nc(=S)[nH]c1-c1ccc([N+](=O)[O-])cc1 | 18 mm | 22 mm | 16 mm | 15 mm |  |  | 
 | 125 µg/mL (≈ 297 µM) | 125 µg/mL (≈ 297 µM) | CCOC(=O)CC(=N)N(NC(=O)CC#N)c1nc(-c2ccccc2)c(C#N)c(=O)n1C |  |  |  |  |  | 60% | 
 |  |  | N#Cc1c(-c2ccco2)nc(SCC(O)CN2CCOCC2)[nH]c1=O (stereo not given) | 18 mm | 22 mm | 16 mm | 15 mm |  |  | 
125 µg/mL (≈ 327 µM) |  |  | COc1ccc(NC(=O)CSc2nc(-c3ccco3)c(C#N)c(=O)[nH]2)cc1 | 20 mm | 23 mm | 16 mm | 15 mm |  |  | 60%
 |  |  | N#Cc1c(-c2ccc([N+](=O)[O-])cc2)nc(SCC2CO2)[nH]c1=O (stereo not given) | 17 mm | 22 mm | 17 mm | 15 mm |  |  | 
 |  |  | N#Cc1c(Cl)nc(SCC2CO2)nc1-c1ccco1 (stereo not given) | 18 mm | 22 mm | 17 mm | 15 mm |  |  | 
125 µg/mL (≈ 319 µM) |  |  | COc1ccc(NC(=O)CSc2nc(-c3ccccc3)c(C#N)c(=O)[nH]2)cc1 | 20 mm | 22 mm | 16 mm | 15 mm |  |  | 60%
 | 12.5 µg/mL (≈ 36.2 µM) |  | Clc1ccccc1C(c1ccccc1)(c1ccccc1)n1ccnc1 [CLOTRIMAZOLE] |  | 40 mm |  |  |  |  | 
7.81 µg/mL (≈ 21.6 µM) |  | 1.95 µg/mL (≈ 5.4 µM) | CC1COc2c(N3CCN(C)CC3)c(F)cc3c(=O)c(C(=O)O)cn1c23 (stereo not given) [OFLOXACIN] | 32 mm |  | 43 mm | 43 mm |  |  | 
 |  |  | N#Cc1c(Cl)nc(=S)[nH]c1-c1ccc([N+](=O)[O-])cc1 | 17 mm | 22 mm | 16 mm | 15 mm |  |  | 

Source: ChEMBL document CHEMBL2413060, “Synthesis, biological evaluation and molecular docking studies of some pyrimidine derivatives” (2013)
